Source: PubChem (The Scripps Research Institute Molecular Screening Center)
OX1R antag-1 = antagonists of human orexin 1 receptor (OX1R); OX1R-expressing cells, FRET antagonist read-out; inhibition, % at 6.6 µM; 330,000 tested, 1.8% active; AID 485270; in the data active = inhibition mostly above about 38%, no sharp cut-off; inactive = mostly below about 40%;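 note: 0% = agonist challenge alone and 100% = reference antagonist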
Target sequence (O43613 whole entry, looked up): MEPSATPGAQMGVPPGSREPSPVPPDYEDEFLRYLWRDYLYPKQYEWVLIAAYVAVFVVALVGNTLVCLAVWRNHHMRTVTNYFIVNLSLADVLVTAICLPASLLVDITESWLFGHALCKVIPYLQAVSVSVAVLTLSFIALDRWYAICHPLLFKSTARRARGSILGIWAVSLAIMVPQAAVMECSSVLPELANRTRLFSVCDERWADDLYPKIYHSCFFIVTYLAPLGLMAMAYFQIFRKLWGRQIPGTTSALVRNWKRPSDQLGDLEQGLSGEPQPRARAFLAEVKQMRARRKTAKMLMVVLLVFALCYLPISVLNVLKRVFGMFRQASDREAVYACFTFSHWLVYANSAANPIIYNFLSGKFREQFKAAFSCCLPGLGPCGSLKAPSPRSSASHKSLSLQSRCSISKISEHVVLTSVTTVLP
CHO parental Ca = counter-screen for OX1R antagonists: effect in parental CHO cells; parental CHO-K1, ATP-induced calcium, Fluo-8 fluorescence; inhibition, % at 5.6 µM; 330,000 tested, 0.63% active; AID 463079;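 active = inhibition above that plate's mean sample inhibition plus 3 SD, cut at about 26% in these data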;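 note: 0% = ATP-challenged DMSO wells and 100% = DMSO wells without ATP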
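Assay system – parental CHO cells · Reagent – ATP stimulus · Detection – intracellular calcium via Fluo-8 no-wash fluorescent dye · Evaluation – percent inhibition of ATP-evoked calcium rise, normalized to controls · Controls – ATP wells versus no-ATP DMSO wells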
TAAR1 ag = agonists of human TAAR1. CHO RD-HGA16 TAAR1, Fluo-8 calcium fluorescence; vehicle wells 0%, saturating PEA agonist 100%. activation, % at 3 µM. 360,000 tested, 0.99% active. AID 624467;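 active = activation above the mean activation of all test compounds in the run plus 3 SD, cut at about 38% in these data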
Target sequence (Q96RJ0 whole entry, looked up): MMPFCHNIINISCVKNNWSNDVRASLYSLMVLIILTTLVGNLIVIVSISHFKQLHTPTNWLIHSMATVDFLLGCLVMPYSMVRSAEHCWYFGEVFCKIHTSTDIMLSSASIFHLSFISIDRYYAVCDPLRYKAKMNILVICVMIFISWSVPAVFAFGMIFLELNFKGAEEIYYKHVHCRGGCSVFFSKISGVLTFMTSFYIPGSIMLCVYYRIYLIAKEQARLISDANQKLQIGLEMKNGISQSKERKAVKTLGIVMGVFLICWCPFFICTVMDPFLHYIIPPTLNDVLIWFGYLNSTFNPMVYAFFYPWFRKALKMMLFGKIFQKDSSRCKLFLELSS
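Assay system – CHO-derived RD-HGA16 cells with stable Gα16 and human TAAR1 · Compound dosing – one-point dosing at 3 µM (nominal) · Incubation – 17-24 h seeding, 75 min 37 °C dye, 30 min RT · Measured by – kinetic Fluo-8 calcium fluorescence · Control set – DMSO vehicle as 0%, PEA at EC100 as 100% · Repeats – single well for each compound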
OX1R antag-2 = blocks the human orexin 1 receptor | CHO/OX1R cells, Fluo-8 calcium fluorescence, orexin A | inhibition, % at 5 µM | 330,000 tested, 0.43% active;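 active = inhibition above its plate's threshold, mean inhibition of all tested compounds on the plate plus 3 SD, cut at about 37% in these data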;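 note: 0% = orexin A challenge wells and 100% = SB-334867-A antagonist wells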
TAAR1 antagonist = human TAAR1 antagonism; Q96RJ0; CHO RD-HGA16 TAAR1, Fluo-8 calcium fluorescence, antagonist; inhibition, % at 3 µM; 360,000 tested, 1.5% active; AID 624466;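 active = inhibition above a per-plate cutoff, the mean inhibition of test compounds on that plate plus 3 SD, cut at about 49% in these data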;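 note: 0% = DMSO plus EC80 beta-PEA response and 100% = DMSO alone without agonist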
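Test system: RD-HGA16 CHO cells with stable hTAAR1 and Gα16 / Probe or stimulus: EC80 β-phenethylamine stimulus / Times: seeding 17-24 h prior, 75-min 37 °C, 30-min RT dye loading / Detection: Fluo-8 calcium-sensitive fluorescence / Read-out basis: % inhibition scaled between DMSO and EC80 PEA controls / Repeats: singlicate, one well per test compound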
nonsel antag count = counter-screen for TAAR1 antagonists: nonselective antagonists; shares compounds with TAAR1 antagonist; counterscreen cell line, calcium fluorescence, antagonist mode; inhibition, % at 3 µM; 2,400 tested, 77% active; AID 651780; in the data active = inhibition above about 22%;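 note: CHO-Ga16 host cells stimulated with ATP at an EC80 level; 0% = agonist EC80 plus vehicle and 100% = vehicle without agonist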
TAAR1 antag conf = confirmation of human TAAR1 antagonists; 2,400 tested, 40% active; shares compounds with TAAR1 antagonist; TAAR1-expressing cells, fluorescence antagonist read-out; inhibition, % at 3 µM; in the data active = inhibition above about 49%;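 note: CHO-Ga16 host cells challenged with agonist PEA near its EC80; 0% = agonist at EC80 plus vehicle and 100% = vehicle with no agonist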
Ga16 ag counter = counter-screen for TAAR1 antagonists: nonselective Ga16 agonists; shares compounds with TAAR1 antagonist; Ga16-expressing cells, calcium fluorescence, agonist counterscreen; activation, % at 3 µM; 2,400 tested, 18% active; in the data active = activation above about 12%;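 note: 0% = vehicle wells and 100% = saturating stimulus response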
TAAR1 ag counter = TAAR1 agonism, antagonist counter-screen | shares compounds with TAAR1 antagonist | hTAAR1 cell line, fluorescence activation, agonist mode | activation, % at 3 µM | 2,400 tested, 2% active | AID 651955; in the data active = activation above about 37%;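 note: CHO cells stably expressing TAAR1 with calcium dye readout; 0% = DMSO vehicle and 100% = full agonist response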
Numbers without * were called inactive. Sampled rows, rich in hits. Any-hit rate of the full collection: about 3.9%.

For O=C(c1cccc(C(=O)N2CCN(c3ccccc3F)CC2)c1)N1CCN(c2ccccc2F)CC1 the results were OX1R antag-1 8.9, CHO parental Ca -12.3, TAAR1 ag 10.6, OX1R antag-2 -17.8, TAAR1 antagonist 67.8*, nonsel antag count 26.5*, TAAR1 antag conf 36.1, Ga16 ag counter 9.2 and TAAR1 ag counter 4.6.
`Nc1c(-c2ccccc2)nc(Cl)nc1-c1ccccc1` gave OX1R antag-1 14.3, CHO parental Ca -7.9, TAAR1 ag -1.6, OX1R antag-2 -5.9 and TAAR1 antagonist -0.6.
For COC(=O)CSc1nc2ccc(NC(=O)c3ccccc3C(=O)N3CCOCC3)cc2s1 the results were OX1R antag-1 25.0, CHO parental Ca -25.4, TAAR1 ag 22.4, OX1R antag-2 -19.2, TAAR1 antagonist 54.8*, nonsel antag count 24.4*, TAAR1 antag conf 50.3*, Ga16 ag counter 9.2 and TAAR1 ag counter 7.7.
`CSCCC(C(=O)NCc1ccccc1)n1c(-c2ccc3c(c2)CCO3)nc2ccccc21` (stereo unspecified) gave TAAR1 ag -1.3 and TAAR1 antagonist -18.5.
CCN1C=C(Cc2cccs2)C2=C(C1)C(c1cccs1)C(C#N)=C(N)O2 (stereo unspecified) was read as OX1R antag-1 31.4, CHO parental Ca -18.4, TAAR1 ag 25.9, OX1R antag-2 -11.8, TAAR1 antagonist 53.1*, nonsel antag count 20.1, TAAR1 antag conf 37.5, Ga16 ag counter 6.0 and TAAR1 ag counter 9.5.
`O=C1NCN(c2ccccc2)C12CCN(CCCC(c1ccc(F)cc1)c1ccc(F)cc1)CC2` gave OX1R antag-1 15.9, CHO parental Ca 25.5, TAAR1 ag 37.3, OX1R antag-2 39.9*, TAAR1 antagonist 77.9*, nonsel antag count 47.4*, TAAR1 antag conf 48.1, Ga16 ag counter 20.2* and TAAR1 ag counter 35.3.
`Cc1ccc2c(c1)-c1nc3ccccc3cc1C2=NC1CCCCC1` gave OX1R antag-1 52.3, CHO parental Ca -7.1, TAAR1 ag 4.1, OX1R antag-2 -2.2 and TAAR1 antagonist -6.8.
For COc1ccc(Cl)cc1C(=O)OCC(=O)Nc1sccc1C(N)=O the results were OX1R antag-1 18.4, CHO parental Ca -17.3, TAAR1 ag 23.6, OX1R antag-2 0.6, TAAR1 antagonist 56.7*, nonsel antag count 25.8*, TAAR1 antag conf 49.6*, Ga16 ag counter 10.7 and TAAR1 ag counter 13.6.
Cc1ccc(NC(=O)c2ccc(S(=O)(=O)N3CCC(C)CC3)cc2)cc1 was read as OX1R antag-1 6.1, CHO parental Ca -2.6, TAAR1 ag 29.4, OX1R antag-2 -11.7, TAAR1 antagonist 79.0*, nonsel antag count 0.3, TAAR1 antag conf -4.4, Ga16 ag counter 1.5 and TAAR1 ag counter -1.9.
`CCCCOC(=O)NC(NCC(O)c1ccccc1)(C(F)(F)F)C(F)(F)F` (stereo unspecified) gave OX1R antag-1 10.1, CHO parental Ca -10.4, TAAR1 ag 4.9, OX1R antag-2 -6.1 and TAAR1 antagonist -7.4.
For COc1ccc(CCn2c(C)cc(C(=O)CSc3nc(N)cc(=O)[nH]3)c2C)cc1 the results were OX1R antag-1 20.3, CHO parental Ca 15.3, TAAR1 ag 19.8, OX1R antag-2 5.7, TAAR1 antagonist 51.3*, nonsel antag count 37.3*, TAAR1 antag conf 47.9, Ga16 ag counter 8.0 and TAAR1 ag counter 5.6.
COCc1[nH]nc2c1C(c1ccc(C)cc1)NC2=O (stereo unspecified) was read as TAAR1 ag 1.0 and TAAR1 antagonist -6.8.
Screening NC(=O)c1ccsc1NC(=O)COC(=O)c1ccccn1 returned OX1R antag-1 0.4, CHO parental Ca -2.1, TAAR1 ag -0.6, OX1R antag-2 11.4 and TAAR1 antagonist 9.3.
Screening O=C(c1cccs1)c1coc2ccc(O)c(CN3CCOCC3)c12 returned OX1R antag-1 14.6, CHO parental Ca -11.2, TAAR1 ag -3.8, OX1R antag-2 -23.5, TAAR1 antagonist 106.1*, nonsel antag count 2.4, TAAR1 antag conf 5.0, Ga16 ag counter 1.8 and TAAR1 ag counter 2.6.
For COc1cccc(N=c2oc3cc(O)ccc3cc2C(=O)NCC2CCCO2)c1 (stereo unspecified) the results were OX1R antag-1 10.0, CHO parental Ca -5.8, TAAR1 ag 13.5, OX1R antag-2 -3.1, TAAR1 antagonist 57.5*, nonsel antag count 35.0*, TAAR1 antag conf 55.4*, Ga16 ag counter 10.9 and TAAR1 ag counter 18.0.
For COc1ccc(-c2cc(C(=O)NNC(=S)NC(=O)c3c(-c4ccccc4)noc3C)[nH]n2)cc1 the results were OX1R antag-1 9.9, CHO parental Ca 4.7, TAAR1 ag 2.7, OX1R antag-2 -10.6 and TAAR1 antagonist -21.0.
For NC(=O)c1nsc(C(=O)N(c2ccccc2)C(C(=O)NCC2CCCO2)c2ccc(F)cc2)c1N (stereo unspecified) the results were OX1R antag-1 15.7, CHO parental Ca -19.1, TAAR1 ag 14.5, OX1R antag-2 -28.3, TAAR1 antagonist 50.8*, nonsel antag count 19.8, TAAR1 antag conf 39.4, Ga16 ag counter 9.0 and TAAR1 ag counter 13.0.
Screening CCN(CC(=O)Nc1ccccc1OC)CC(=O)Nc1c(Cl)ccc(C)c1Cl returned OX1R antag-1 11.9, CHO parental Ca -12.9, TAAR1 ag 11.9, OX1R antag-2 -16.2, TAAR1 antagonist 57.6*, nonsel antag count 21.9*, TAAR1 antag conf 39.7, Ga16 ag counter 7.9 and TAAR1 ag counter 8.4.
CCN(CC(=O)NCc1ccc(Cl)cc1)S(=O)(=O)c1ccc(F)cc1 was read as OX1R antag-1 14.0, CHO parental Ca -8.3, TAAR1 ag -2.5, OX1R antag-2 -26.6 and TAAR1 antagonist -10.2.
Screening CN(C)S(=O)(=O)n1cc(/C=C(\NC(=O)c2ccccc2Cl)C(=O)NCCN2CCOCC2)c2ccccc21 returned OX1R antag-1 23.1, CHO parental Ca -22.8, TAAR1 ag 21.1, OX1R antag-2 -24.9, TAAR1 antagonist 73.3*, nonsel antag count 23.7*, TAAR1 antag conf 44.1, Ga16 ag counter 11.4 and TAAR1 ag counter 12.5.
